# Measured values collected from several papers.
# Compare with care: the assays were run in different laboratories.
# Target: Tyrosine-protein kinase HCK (HCK, Homo sapiens, UniProt P08631)
Structure (SMILES),effect on,action,technique,tested at,quantity,value
CNc1cccc2cc(C(=O)Nc3ccc(C(=O)O)cc3)c(=O)[nH]c12,enzyme activity,inhibitor,,10 µM,inhibition,-12%
Cc1ccc(C(=O)NCc2ccsc2)cc1C#Cc1cn(C(C)C)c2ncnc(N)c12,enzyme activity,inhibitor,,1 µM,activity vs control,4%
CN(C)C1CCN(CC#Cc2nn(C3CCCC3)c3nc(NCc4ccccc4)ncc23)C1 (stereo not shown),enzyme activity,inhibitor,FRET,10 µM,inhibition,19%
CCCOc1ccc([C@@H]2[C@@H](C(=O)O)[C@H](c3ccc4c(c3)OCO4)CN2CC(=O)Nc2c(CC)cccc2CC)cc1,cell-free assay,,competition with immobilised ligand,1 µM,remaining binding,92%
CC/C(=N\NC(=O)NCc1cccc(O)c1)c1ccc(O)c(C)c1O,enzyme activity,inhibitor,,0.1 µM,inhibition,6.1%
CNC(=O)c1cc(Oc2ccc(NC(=O)Nc3ccc(Cl)c(C(F)(F)F)c3)cc2)ccn1,cell-free assay,,,0.5 µM,remaining signal,90.3%
CCCS(=O)(=O)Nc1ccc(F)c(C(=O)c2c[nH]c3ncc(-c4ccc(Cl)cc4)cc23)c1F,enzyme activity,inhibitor,,1 µM,inhibition,< 10%
Nc1ncnc2occ(-c3ccc(NC(=O)Nc4cc(C(F)(F)F)ccc4F)cc3)c12,cell-free assay,,,20 µM,remaining signal,0.2%
O=C1Nc2ccc(Cl)cc2C1=Cc1cc(Cl)c(O)c(Cl)c1,cell-free assay,,,0.5 µM,remaining signal,83.2%
CNC(=O)c1cc2c(Oc3ccc(NC(=O)C4(C(=O)Nc5ccc(F)cc5)CC4)cc3)ccnc2cc1OC,enzyme activity,inhibitor,radiometric,1 µM,inhibition,98%
Cc1ccc(Nc2nccc(N(C)c3ccc4c(C)n(C)nc4c3)n2)cc1S(N)(=O)=O,enzyme activity,inhibitor,,0.3 µM,inhibition,21%
CNC(=O)c1ccc(Nc2ncc(C(F)(F)F)c(NCc3nccnc3N(C)S(C)(=O)=O)n2)cc1,cell-free assay,,competition with immobilised ligand,0.1 µM,remaining binding,100%
CCN(CC)CCNC(=O)c1c(C)[nH]c(/C=C2\C(=O)Nc3ccc(F)cc32)c1C,enzyme activity,inhibitor,,10 µM,inhibition,92%
Cc1cc(NC(=O)c2cccc(S(F)(F)(F)(F)F)c2)cc(-n2ccn3nc(-c4cccnc4)cc23)c1,cell-free assay,,competition with immobilised ligand,1 µM,remaining binding,98.7%
Cc1ccc(NC(=O)c2ccc(CN3CCN(C)CC3)cc2)cc1Nc1nccc(-c2cncc(-c3oncc3C)c2)n1,enzyme activity,inhibitor,,0.5 µM,remaining activity,≤ 50%
CNCc1ccccc1-c1csc([C@H](C)Nc2nc(C)nc3cc(OC)c(OC)cc23)c1,cell-free assay,,competition with immobilised ligand,1 µM,remaining binding,98%
COc1cc(Cl)c(C(=O)N[C@@H](CN[C@H]2CC[C@@H](N)CC2)Cc2ccc(C#N)cc2)cc1-c1ccc(CN[C@H](C)c2ccc(C)cc2)o1,enzyme activity,inhibitor,,1 µM,remaining activity,99%
Cc1c(NC(=O)c2cc(C(N)=O)nc3cc(F)ccc23)c(C(F)(F)F)nn1Cc1ccc(C#N)cc1,cell-free assay,,competition with immobilised ligand,1 µM,remaining binding,69%
COc1cc2ncnc(Nc3ccc(F)c(Cl)c3)c2cc1OCCCN1CCOCC1,cell-free assay,,,0.5 µM,remaining signal,73.3%
CC(=O)N1CCC(c2ccc(C(=O)NC(=N)N)cc2C(F)(F)F)CC1,cell-free assay,,competition with immobilised ligand,1 µM,remaining binding,100%
Cc1sc(C(=O)NC2COC2)cc1-n1cc(NC(=O)Nc2c(F)cccc2Cl)cn1,enzyme activity,inhibitor,,10 µM,remaining activity,95%
CC(=O)c1c(NS(C)(=O)=O)c2cc(-c3ccc(Cl)cc3)c(-c3ccc(Cl)cc3Cl)nc2n(C)c1=O,cell-free assay,,competition with immobilised ligand,1 µM,remaining binding,100%
Cc1ccc(NC(=O)c2ccc(C)c(C(F)(F)F)c2)cc1C#Cc1nn(C2CCC(O)CC2)c2ncnc(N)c12 (stereo not shown),cell-free assay,,,10 µM,remaining signal,0%
CS(=O)(=O)CCNCc1ccc(-c2ccc3ncnc(Nc4ccc(OCc5cccc(F)c5)c(Cl)c4)c3c2)o1,cell-free assay,,,0.5 µM,remaining signal,86.5%
COc1cc2ncnc(Nc3ccc(Oc4ccccc4)cc3C)c2cc1OC,enzyme activity,inhibitor,,1 µM,inhibition,91%
